Laboratory results reported in the array DNA melting data of Ke et al. (doi:10.1101/2024.01.08.574731).

How the values were obtained:
[1] = folding enthalpy; higher = less favourable; fluorescence melt of hairpins on a sequencing array, two-state fit; settings: sodium 0.088 M
Procedure, shortened: (§1)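 Folding enthalpy and melting temperature were estimated with bootstrapped two-state fits and combined across four replicates by inverse-variance weighting, with fitted temperatures raised by 9.35 °C to match UV melts. The data were Cy3 fluorescence of library hairpins, with annealed Cy3 and quencher oligos, on a sequenced MiSeq flow cell in 50 mM Na-HEPES pH 8.0, 25 mM NaCl, imaged in 2.5 °C steps up to 60 °C and normalised to pre-quench Cy3 and control constructs.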

[2] = melting temperature; fluorescence melt of hairpins on a sequencing array, two-state fit, raised by 9.35 °C to match UV melts; settings: sodium 0.088 M
Procedure, shortened: as §1

Row | Sequence | folding enthalpy [1] | Tm [2]
1 | GGTTTCGAAAGAACAACC ((((((....)))..))) | -13 kcal/mol | 30.4 °C
2 | GGTTTCGCGAAAGCGACC (((..(((....)))))) | -8.08 kcal/mol | 32.1 °C
3 | GGTTTCGGAAACGAGATC (.(.(((....))).).) | -11.6 kcal/mol | 27.7 °C
4 | GGTTTCGGAAACGGAATC (.((.((....)).)).) | -20.8 kcal/mol | 33.4 °C
5 | GGTTTCTCGAAAGAGACC (((..(((....)))))) | -18.8 kcal/mol | 32.6 °C
6 | GGTTTGGGAAACTAAACC (((((.(....).))))) | -33 kcal/mol | 44.7 °C
7 | GGTTTGTCGAAAGACACC (((..(((....)))))) | -10.9 kcal/mol | 31.2 °C
8 | GGTTTTCCGAAAGGAACC (((..(((....)))))) | -12.1 kcal/mol | 31.1 °C
9 | GGTTTTGGAAACGAAATC (.(((.(....).))).) | -12.1 kcal/mol | 25.2 °C
10 | GTAAAAGGAAACTTTTAC (((((((....))))))) | -37.1 kcal/mol | 46.4 °C
11 | GTAAACCCGAAAGGGTAC (((..(((....)))))) | -10.1 kcal/mol | 32.8 °C
12 | GTAAACCGAAAGGTCTAC (((.(((....))).))) | -19.2 kcal/mol | 35.6 °C
13 | GTAAACGAAAGTTGCTAC ((((((....)))..))) | -9.49 kcal/mol | 29 °C
14 | GTAAACGCGAAAGCGTAC (((..(((....)))))) | -8.26 kcal/mol | 35 °C
15 | GTAAAGACGAAAGTCTAC (((..(((....)))))) | -11.6 kcal/mol | 29.8 °C
16 | GTAAAGGGAAACCCTTAC ((((.((....)).)))) | -22.2 kcal/mol | 32.8 °C
17 | GTAAAGGGAAACCTTTGC (.(((((....))))).) | -28.4 kcal/mol | 37.5 °C
18 | GTAAAGTCGAAAGACTAC (((..(((....)))))) | -11.7 kcal/mol | 31.9 °C
19 | GTAAATCGAAAGATGTAC (((.(((....))).))) | -23.1 kcal/mol | 34.4 °C
20 | GTAAATCGAAAGATTAC (((.(((....)))))) | -14 kcal/mol | 33.9 °C
21 | GTAAATGAAAATTTAC ((((((....)))))) | -26.1 kcal/mol | 37.2 °C
22 | GTAAATGCGAAAGCATAC (((..(((....)))))) | -10.9 kcal/mol | 29.3 °C
23 | GTAACCGAAAGGTGTAC ((((((....))).))) | -19.5 kcal/mol | 41.3 °C

Row | Sequence | folding enthalpy [1] | Tm [2]
24 | GTAACCGAAAGGTTATAC ((((((....)))..))) | -13.4 kcal/mol | 43.7 °C
25 | GTAACCGAAAGGTTTAC ((((((....))).))) | -14.2 kcal/mol | 43 °C
26 | GTAACGAAAGTTAC (((((....))))) | -26.1 kcal/mol | 55 °C
27 | GTAACGCCGAAAGGCTAC (((..(((....)))))) | -6.97 kcal/mol | 27.1 °C
28 | GTAACGGGAAACTGTTGC (.(((.(....).))).) | -22.8 kcal/mol | 32.9 °C
29 | GTAACTGGAAACGGTTAC (((((.(....).))))) | -32.6 kcal/mol | 44.1 °C
30 | GTAAGAGAAATCTTAC ((((((....)))))) | -22 kcal/mol | 38.6 °C
31 | GTAAGCCGAAAGGCTAC (((.(((....)))))) | -11.5 kcal/mol | 47.3 °C
32 | GTAAGCGAAAGCTGATAC ((((((....)))..))) | -12.2 kcal/mol | 29.8 °C
33 | GTAAGCGGAAACGCTCAC ((.((((....)))).)) | -13.4 kcal/mol | 37.7 °C
34 | GTAAGCTCGAAAGAGTAC (((..(((....)))))) | -12.2 kcal/mol | 27 °C
35 | GTAAGGTCGAAAGACTAC (((..(((....)))))) | -13.1 kcal/mol | 29.1 °C
36 | GTAAGTCGAAAGACTAC (((.(((....)))))) | -16.9 kcal/mol | 39.5 °C
37 | GTAAGTGCGAAAGCATAC (((..(((....)))))) | -11.2 kcal/mol | 27.2 °C
38 | GTAAGTGGAAACGCTTAC (((((.(....).))))) | -27.6 kcal/mol | 45.4 °C
39 | GTAAGTGGAAACGTTTAC ((((..(....)..)))) | -10.7 kcal/mol | 27.5 °C
40 | GTAATACGAAAGTAATAC (((.(((....))).))) | -20.2 kcal/mol | 34 °C
41 | GTAATACGAAAGTATAC (((.(((....)))))) | -16 kcal/mol | 34.5 °C
42 | GTAATCCGAAAGGAGTAC (((.(((....))).))) | -28.5 kcal/mol | 49.9 °C
43 | GTAATCGAAAGATGTAC ((((((....))).))) | -16.9 kcal/mol | 30.8 °C
44 | GTAATCGCGAAAGCGTAC (((..(((....)))))) | -6.16 kcal/mol | 26.7 °C
45 | GTAATGAAAATTAC (((((....))))) | -15.6 kcal/mol | 34.1 °C
46 | GTAATGGGAAACTATTAC (((((.(....).))))) | -28.6 kcal/mol | 34.5 °C

Row | Sequence | folding enthalpy [1] | Tm [2]
47 | GTAATTCCGAAAGGATAC (((..(((....)))))) | -10.6 kcal/mol | 28.2 °C
48 | GTAATTCGAAAGAACTAC (((.(((....))).))) | -14.6 kcal/mol | 30 °C
49 | GTAATTCGAAAGAAGTAC (((.(((....))).))) | -25 kcal/mol | 42.3 °C
50 | GTACAACGAAAGTTATAC (((.(((....))).))) | -19.1 kcal/mol | 30.4 °C
51 | GTACAACGAAAGTTTTAC (((.(((....))).))) | -18.6 kcal/mol | 36.7 °C
52 | GTACAAGGAAACTTGTAC (((((((....))))))) | -38.9 kcal/mol | 53.2 °C
53 | GTACACGAAAGTGCGTAC ((((((....)))..))) | -10.7 kcal/mol | 30.8 °C
54 | GTACACGAAAGTGGCTAC ((((((....)))..))) | -13.9 kcal/mol | 35.7 °C
55 | GTACACGAAAGTGGTTAC ((((((....)))..))) | -10.7 kcal/mol | 30.5 °C
56 | GTACACGCGAAAGCGTAC (((..(((....)))))) | -8.06 kcal/mol | 35.5 °C
57 | GTACACGGAAACGCGTAC ((((.((....)).)))) | -40.1 kcal/mol | 48.3 °C
58 | GTACAGCGAAAGCTCTAC (((.(((....))).))) | -17.3 kcal/mol | 29.5 °C
59 | GTACAGCGAAAGCTTTAC (((.(((....))).))) | -24.7 kcal/mol | 39.6 °C
60 | GTACATCGAAAGATATAC (((.(((....))).))) | -16 kcal/mol | 29.6 °C
61 | GTACATGGAAACATGTAC (((((((....))))))) | -51.6 kcal/mol | 55.7 °C
62 | GTACCACCGAAAGGTTAC (((..(((....)))))) | -11.5 kcal/mol | 21.6 °C
63 | GTACCACGAAAGTGCTAC (((.(((....))).))) | -13.7 kcal/mol | 33.6 °C
64 | GTACCAGGAAACTGGTAC (((((((....))))))) | -40.4 kcal/mol | 62.2 °C
65 | GTACCCCGAAAGGGTTAC (((.(((....))).))) | -19.6 kcal/mol | 41.8 °C
66 | GTACCCGAAAGGGGTTAC ((((((....)))..))) | -10.1 kcal/mol | 35.2 °C
67 | GTACCCGAAAGGGTCTAC ((((((....)))..))) | -10.7 kcal/mol | 42.2 °C
68 | GTACCCGAAAGGGTGTAC ((((((....)))..))) | -10.1 kcal/mol | 40.3 °C
69 | GTACCCGAAAGGGTTTAC ((((((....)))..))) | -8.12 kcal/mol | 33 °C

Row | Sequence | folding enthalpy [1] | Tm [2]
70 | GTACCCGGAAACAGGTAC (((((.(....).))))) | -25.7 kcal/mol | 39.4 °C
71 | GTACCGCGAAAGCGTAC (((.(((....)))))) | -14.1 kcal/mol | 51.1 °C
72 | GTACCGCGAAAGCGTTAC (((.(((....))).))) | -21 kcal/mol | 42.9 °C
73 | GTACCGGGAAACCAGTAC ((((.((....)).)))) | -23.5 kcal/mol | 38.4 °C
74 | GTACCGGGAAACCGGCAC ((.((((....)))).)) | -17.7 kcal/mol | 47.9 °C
75 | GTACCGGGAAACTGGTGC (.(((.(....).))).) | -25.9 kcal/mol | 42.4 °C
76 | GTACCTCGAAAGAGTTAC (((.(((....))).))) | -27.9 kcal/mol | 35.3 °C
77 | GTACCTGAAAAGGTAC ((((((....)))))) | -31.6 kcal/mol | 60 °C
78 | GTACCTGGAAACAGATAC (((.(((....))).))) | -18.8 kcal/mol | 32.7 °C
79 | GTACGACGAAAGTCTAC (((.(((....)))))) | -19.7 kcal/mol | 37.2 °C
80 | GTACGAGGAAACTCGCAC ((.((((....)))).)) | -19.8 kcal/mol | 42.4 °C
81 | GTACGAGGAAACTCGTAC (((((((....))))))) | -36.4 kcal/mol | 61.9 °C
82 | GTACGAGGAAACTCGTGC (.(((((....))))).) | -39.2 kcal/mol | 52 °C
83 | GTACGCACGAAAGTGTAC (((..(((....)))))) | -15.6 kcal/mol | 36.4 °C
84 | GTACGCGAAAGCGACTAC ((((((....)))..))) | -11.9 kcal/mol | 41.9 °C
85 | GTACGCGAAAGCGGATAC ((((((....)))..))) | -10.3 kcal/mol | 37.1 °C
86 | GTACGCGAAAGCGGGTAC ((((((....)))..))) | -10.6 kcal/mol | 38.7 °C
87 | GTACGCGGAAACGCGCAC ((.((((....)))).)) | -14 kcal/mol | 52.9 °C
88 | GTACGCGGAAACGCGTGC (.(((((....))))).) | -15.4 kcal/mol | 60.9 °C
89 | GTACGCTCGAAAGAGTAC (((..(((....)))))) | -21.8 kcal/mol | 34.1 °C
90 | GTACGGCGAAAGCCATAC (((.(((....))).))) | -17.7 kcal/mol | 42.1 °C
91 | GTACGGCGAAAGCCTTAC (((.(((....))).))) | -19.3 kcal/mol | 43.2 °C
